Measurements gathered from unrelated publications.
Each line is one published result; the experiments were not run side by side.
Observed: binding
ERBB2: Receptor tyrosine-protein kinase erbB-2 (ERBB2, Homo sapiens, UniProt P04626)
ABL1 non-phosphorylated: Tyrosine-protein kinase ABL1, non-phosphorylated (ABL1, Homo sapiens, UniProt P00519)

O=C1Nc2ccccc2C1=O
Kd (Parkinson disease protein 7 (PARK7, Homo sapiens, UniProt Q99497); SPR): 2 µM

CC(C)C[C@H](NC(=O)[C@H](CO)NC(=O)[C@H](Cc1ccc(O)cc1)NC(=O)[C@H](CS)NC(=O)[C@H](CS)NC(=O)[C@@H](N)CCCCN)C(=O)O
Kd (ERBB2; fluorescence; pH 7.4): 0.18 µM

COc1cc2c(Oc3ccc4[nH]c(C)cc4c3F)ccnc2cc1OCC1(N)CC1
Kd (AMP-activated protein kinase (AMPK) alpha-1/beta-1/gamma-1 (PRKAG1/PRKAA1/PRKAB1, Homo sapiens, UniProt P54619+Q13131+Q9Y478); SPR): 23.5 µM

CC(C)C[C@H](NC(=O)[C@H](C)NC(=O)[C@@H](NC(=O)[C@H](CCCCN)NC(=O)[C@H](CC(=O)O)NC(=O)[C@H](Cc1ccc(OP(=O)(O)O)cc1)NC(=O)[C@H](C)NC(=O)[C@H](CC(N)=O)NC(=O)[C@@H]1CCCN1C(=O)[C@@H](NC(=O)[C@H](CCCNC(=N)N)NC(=O)[C@H](CCCCN)NC(=O)CCCCCNC(=O)CCCC[C@@H]1SC[C@@H]2NC(=O)N[C@@H]21)C(C)C)[C@@H](C)O)C(=O)N[C@@H](C)C(=O)N[C@@H](CC(C)C)C(=O)N[C@@H](CCC(=O)O)C(=O)O
Kd (Tyrosine-protein kinase ABL1, SH2 (ABL1, Homo sapiens, UniProt P00519); ITC): 85.5 µM

Cc1cnc(-c2ccc(-c3ccc(NC(=O)Nc4c(F)cc(F)cc4F)cc3F)c3c2C(=O)NC3)[nH]1
Kd (Dual specificity mitogen-activated protein kinase kinase 6 (MAP2K6, Homo sapiens, UniProt P52564); competition with immobilised ligand): 0.012 µM

Cc1ccc(NC(=O)c2ccc(CN3CCS(=N)(=O)CC3)cc2)cc1Nc1nccc(-c2cccnc2)n1
Kd (ABL1 non-phosphorylated; competition with immobilised ligand): 0.079 µM

O=c1cccccc1O
Kd (Carbonic anhydrase 2 (CA2, Homo sapiens, UniProt P00918); ITC): 1680 µM

Cc1cc2nc3c(=O)[nH]c(=O)nc-3n(C[C@H](O)[C@H](O)[C@H](O)COP(=O)(O)OP(=O)(O)OC[C@H]3O[C@@H](n4cnc5c(N)ncnc54)[C@H](O)[C@@H]3O)c2cc1C
Kd (CPEB4 (Homo sapiens, UniProt Q17RY0); lysate): 0.005 µM

Cc1cc(Nc2cc3ncccc3c(N[C@@H]3C[C@H]4CC[C@@H](C3)N4CCC#N)n2)n[nH]1
Kd (STE20-like serine/threonine-protein kinase (SLK, Homo sapiens, UniProt Q9H2G2); competition with immobilised ligand): 0.11 µM

FC(F)(F)c1n[nH]cc1-c1nc2ccc3[nH]ncc3c2c2c1CCCC2
Kd (ABL1 non-phosphorylated; competition with immobilised ligand): 5.8 µM

CC#CC(=O)N1CC[C@@H](n2cc(-c3ccc(Oc4c(F)cccc4F)cc3)c3c(N)n[nH]c(=O)c32)C1
Kd (ERBB2; competition with immobilised ligand): > 3 µM
